Source: the array DNA melting data of Ke et al. (doi:10.1101/2024.01.08.574731)

Experiments:
[1] = folding enthalpy; higher = less favourable; fluorescence melt of hairpins on a sequencing array, two-state fit; settings: sodium 0.088 M
In short: (§1)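 Melting temperature and folding enthalpy were derived from bootstrapped two-state fits. The fitted temperatures were raised by 9.35 °C to agree with UV melts, and four replicates were combined by inverse variance. The underlying data were Cy3 fluorescence images of library hairpins, with annealed Cy3 and quencher oligos, on a sequenced MiSeq flow cell in 50 mM Na-HEPES pH 8.0, 25 mM NaCl, taken in 2.5 °C steps up to 60 °C, normalised to pre-quench Cy3 and to control constructs.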

[2] = melting temperature; fluorescence melt of hairpins on a sequencing array, two-state fit, raised by 9.35 °C to match UV melts; settings: sodium 0.088 M
In short: as §1

Sequence | folding enthalpy [1] [kcal/mol] | Tm [2] [°C]
GCATAGGGAAACCTATAC (.(((((....))))).) | -14.4 | 27.8
GCATAGGGAAACTTATGC (((((.(....).))))) | -29.2 | 41.6
GCATAGTCGAAAGACTGC (((..(((....)))))) | -15.2 | 43.1
GCATATGGAAACATATGC (((((((....))))))) | -41.6 | 56.3
GCATCACGAAAGTGCTGC (((.(((....))).))) | -44 | 52.4
GCATCACGAAAGTGTGC (((.(((....)))))) | -39.2 | 56
GCATCAGGAAACCGATGC (((((.(....).))))) | -33.4 | 50
GCATCAGGAAACTGATAC (.(((((....))))).) | -18.7 | 34.2
GCATCAGGAAACTGATGC (((((((....))))))) | -46.9 | 67.1
GCATCCGAAAGGAATTGC ((((((....)))..))) | -20.2 | 36.9
GCATCCGAAAGGACATGC ((((((....)))..))) | -23.1 | 43.3
GCATCCGAAAGGAGTGC ((((((....))).))) | -22.5 | 51.2
GCATCCGAAAGGATGTGC ((((((....)))..))) | -18.9 | 60.5
GCATCCGGAAACGGACAC (..((((....))))..) | -12.7 | 21.6
GCATCGAAAGATGC (((((....))))) | -31.8 | 69.2
GCATCGCGAAAGCAAGGC ((.(.((....)).).)) | -12.7 | 39.6
GCATCGCGAAAGCACTGC (((..((....))..))) | -14.7 | 38.5
GCATCGCGAAAGCCATGC ((((.((....)).)))) | -35.7 | 56.3
GCATCGCGAAAGCCTTGC (((..((....))..))) | -16.7 | 38.3
GCATCGCGAAAGCGCGGC ((..(((....)))..)) | -14.8 | 44.7
GCATCGCGAAAGCGGCGC ((..(((....)))..)) | -21.2 | 57.3
GCATCGCGAAAGCGTCGC ((..(((....)))..)) | -11.5 | 42.1
GCATCGCGAAAGCTCTGC (((..((....))..))) | -15.9 | 36.8

Sequence | folding enthalpy [1] [kcal/mol] | Tm [2] [°C]
GCATCGGCGAAAGCCTGC (((..(((....)))))) | -15.2 | 39.8
GCATCGGGAAACCGACAC (..((((....))))..) | -11.9 | 25.8
GCATCGGGAAACTGGTGC (((.(.(....).).))) | -29 | 42.7
GCATCTGGAAACAAATGC ((((.((....)).)))) | -21.8 | 32.6
GCATCTGGAAACAGACGC ((.((((....)))).)) | -33 | 44.2
GCATCTGGAAACAGATAC (.(((((....))))).) | -16.8 | 36.3
GCATCTGGAAACAGGTGC (((.(((....))).))) | -40.5 | 52.2
GCATCTGGAAACGGATGC (((((.(....).))))) | -44.6 | 53.8
GCATGCGAAAGCAACTGC ((((((....)))..))) | -14.2 | 40.2
GCATGCGGAAACACACGC ((.((.(....).)).)) | -10.2 | 30.4
GCATGCGGAAACACATGC (((((.(....).))))) | -42 | 49.7
GCATGCGGAAACGCACGC ((.((((....)))).)) | -25.7 | 52.1
GCATGCGGAAACGTATGC ((((.((....)).)))) | -41.4 | 56.1
GCATGGCCGAAAGGCTGC (((..(((....)))))) | -13.2 | 53.3
GCATGGCGAAAGCCACGC ((.((((....)))).)) | -17.6 | 60.9
GCATGGCGAAAGCCCAGC ((..(((....)))..)) | -12 | 46.3
GCATGGCGAAAGCCCCGC ((..(((....)))..)) | -12.4 | 29.6
GCATGGCGAAAGCCCGGC ((..(((....)))..)) | -15.7 | 43.3
GCATGGCGAAAGCCGCGC ((..(((....)))..)) | -19.7 | 61.1
GCATGGCGAAAGCCGGGC ((..(((....)))..)) | -17.7 | 60.4
GCATGGCGAAAGCCTAGC ((..(((....)))..)) | -17.9 | 52.1
GCATGGCGAAAGCCTGC (((.(((....)))))) | -27 | 63.8
GCATGGCGAAAGCGAGGC ((.(.((....)).).)) | -19 | 47.3

Sequence | folding enthalpy [1] [kcal/mol] | Tm [2] [°C]
GCATGGCGAAAGCGGTGC (((..((....))..))) | -23.8 | 56.1
GCATGGCGAAAGCTTTGC (((..((....))..))) | -21.4 | 46.7
GCATGGGGAAACCTGTGC (((..((....))..))) | -30.3 | 44.3
GCATGGTCGAAAGACTGC (((..(((....)))))) | -18.1 | 39.8
GCATGTGGAAACATGTGC (((..((....))..))) | -31.6 | 49.6
GCATTACGAAAGTACTGC (((.(((....))).))) | -36.5 | 46.4
GCATTACGAAAGTATGC (((.(((....)))))) | -26.9 | 48.7
GCATTAGGAAACTAACGC ((.((((....)))).)) | -22.6 | 31.7
GCATTCGAAAGAAAGTGC ((((((....)))..))) | -12.4 | 30.4
GCATTCGAAAGAACATGC ((((((....)))..))) | -15.8 | 33
GCATTCGAAAGAAGCTGC ((((((....)))..))) | -23.5 | 40.8
GCATTCGAAAGAAGTTGC ((((((....)))..))) | -7.36 | 26
GCATTCGGAAACGAGTGC (((.(((....))).))) | -46.7 | 53
GCATTGCCGAAAGGCTGC (((..(((....)))))) | -14.8 | 46.5
GCATTGCGAAAGCACCGC ((..(((....)))..)) | -10.7 | 34.5
GCATTGCGAAAGCGAAGC ((.(.((....)).).)) | -14.5 | 38.9
GCATTGCGAAAGCGACGC ((.(.((....)).).)) | -16.6 | 49.3
GCATTGCGAAAGCGAGGC ((.(.((....)).).)) | -21 | 59.1
GCATTGCGAAAGCTCTGC (((..((....))..))) | -23.5 | 39.2
GCATTGCGAAAGCTTTGC (((..((....))..))) | -21.4 | 49.1
GCATTTCGAAAGAAGTGC (((.(((....))).))) | -45.6 | 51.4
GCCAAAGGAAACTCTGGC ((((.((....)).)))) | -32.6 | 35.4
GCCAACGAAAGTTAAGGC ((((((....)))..))) | -25.6 | 45.8

Sequence | folding enthalpy [1] [kcal/mol] | Tm [2] [°C]
GCCAACGAAAGTTGCGGC ((((((....)))..))) | -16.9 | 51.5
GCCAACGAAAGTTGTGGC ((((((....)))..))) | -18.4 | 48.4
GCCAACGAAAGTTTAGGC ((((((....)))..))) | -28.2 | 43.8
GCCAACGGAAACGTCGGC (((.(((....))).))) | -42.8 | 51.1
GCCAAGCGAAAGCAAGGC (((..((....))..))) | -23.7 | 59.2
GCCAAGCGAAAGCCTCGC ((.(.((....)).).)) | -5.93 | 23.1
GCCAAGCGAAAGCTATGC ((..(((....)))..)) | -13.2 | 33.9
GCCAAGCGAAAGCTCAGC ((..(((....)))..)) | -13.6 | 37.3
GCCAAGCGAAAGCTCGGC (((.(((....))).))) | -38.9 | 57.4
GCCAAGCGAAAGCTTAGC ((.((((....)))).)) | -17.6 | 48.9
GCCAAGGGAAACCTTAGC ((.((((....)))).)) | -19.3 | 33.2
GCCAAGGGAAACCTTGGC (((((((....))))))) | -37.5 | 68.8
GCCAATCCGAAAGGAGGC (((..(((....)))))) | -22.2 | 47
GCCAATGGAAACACTGGC ((((.((....)).)))) | -31.9 | 41.9
GCCAATGGAAACATCGGC (((.(((....))).))) | -28.9 | 44
GCCAATGGAAACATTGAC (.(((((....))))).) | -22.2 | 37.7
GCCACACCGAAAGGTGGC (((..(((....)))))) | -12.3 | 55.6
GCCACAGGAAACTACGGC (((..((....))..))) | -30.8 | 39.5
GCCACCGAAAGGTAAGGC ((((((....)))..))) | -26.9 | 52.6
GCCACCGAAAGGTACGGC ((((((....)))..))) | -24.9 | 49
GCCACCGAAAGGTATGGC ((((((....)))..))) | -36.9 | 52.8
